Source: ChEMBL document CHEMBL4613272, “Anti-HIV-Active Nucleoside Triphosphate Prodrugs” (J Med Chem, 2020)

Key:
[1] = system: Human immunodeficiency virus 2; experiment: Antiviral activity against HIV2 ROD infected in thymidine kinase-deficient human CEM cells assessed as inhibition of virus-induced giant cell formation measured after 4 to 5 days by microscopic analysis; details: Human immunodeficiency virus 2, ISOLATE ROD, CCRF-CEM
[2] = system: Human immunodeficiency virus 2; experiment: Antiviral activity against HIV2 ROD infected in human CEM/0 cells assessed as inhibition of virus-induced giant cell formation measured after 4 to 5 days by microscopic analysis; details: Human immunodeficiency virus 2, ISOLATE ROD, CCRF-CEM
[3] = system: Human immunodeficiency virus 1; experiment: Antiviral activity against HIV1 HE infected in human CEM/0 cells assessed as inhibition of virus-induced giant cell formation measured after 4 to 5 days by microscopic analysis; details: Human immunodeficiency virus 1, HE, CCRF-CEM
[4] = Selectivity index, ratio of CC50 for human CEM cells to EC50 for HIV1 HE infected in human CEM/0 cells; details: CEM cells (CC50) and HIV1 HE infected CEM/0 cells (EC50)
[5] = Half life in pH 7.3 phosphate buffered saline by HPLC analysis; type: physicochemical
Method in brief: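 Prodrug from 50 mM DMSO-d6 stock diluted to 1.9 mM with water/DMSO-d6. Reaction started by adding phosphate buffer (50 mM stock, pH 7.3). Products followed by analytical RP18 HPLC with TBAA or TEAA buffer/acetonitrile gradient.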

[6] = Cytotoxicity against human CEM cells assessed as reduction in cell proliferation; type: cell-based; details: CEM cells (CCRF-CEM)
Method in brief: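 CC50 is the compound concentration inhibiting CEM CD4+ T-cell proliferation by 50%. Mean ± SD of n=2-3 independent experiments.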

[7] = Half life in pH 7.3 phosphate buffered saline in presence of pig liver esterase by HPLC analysis; type: ADME, Sus scrofa
Method in brief: (§1)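 Prodrug diluted from 50 mM DMSO stock through a 6.0 mM intermediate into DMSO/50 mM PBS pH 7.3. Started with pig liver esterase (3 mg/mL solution in PBS) and shaken at 37 °C, 800 rpm. Aliquots quenched in MeOH at intervals, filtered, stored in liquid nitrogen and analysed by RP18 HPLC.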

[8] = Prodrug conversion in pH 7.3 phosphate buffered saline assessed as pig liver esterase-mediated d4TTP formation by HPLC analysis; type: ADME, Sus scrofa; details: in vitro
Method in brief: as §1

SMILES | EC50 [1] [nM] | EC50 [2] [nM] | EC50 [3] [nM] | half-life [5] [h] | half-life [7] [h] | Drug metabolism [8] | selectivity ratio [4] | CC50 [6] [nM]
CCCCCCCCCOC(=O)Oc1ccc(COP(=O)(OCc2ccc(OC(=O)CCCCCCCCC)cc2)OP(=O)(O)OP(=O)(O)OC[C@@H]2C=C[C@H](n3cc(C)c(=O)[nH]c3=O)O2)cc1.N.N (some centres not stated) | 150 | 90 | 110 | 81 | – | – | 336 | 37000
CCCCCCCCCCCCCCCCOC(=O)Oc1ccc(COP(=O)(OCc2ccc(OC(=O)CCCCCC)cc2)OP(=O)(O)OP(=O)(O)OC[C@@H]2C=C[C@H](n3cc(C)c(=O)[nH]c3=O)O2)cc1.N.N (some centres not stated) | – | – | – | 89 | – | – | – | –
CCCCCCCCCCCCCCCCCCOC(=O)Oc1ccc(COP(=O)(OCc2ccc(OC(=O)CCCC)cc2)OP(=O)(O)OP(=O)(O)OC[C@@H]2C=C[C@H](n3cc(C)c(=O)[nH]c3=O)O2)cc1.N.N (some centres not stated) | 560 | 25 | 55 | 74 | – | – | 1050 | 58000
Cc1cn([C@H]2C=C[C@@H](COP(=O)(O)OP(=O)(O)OP(=O)(O)O)O2)c(=O)[nH]c1=O [STAVUDINE TRIPHOSPHATE] | – | – | – | > 500 | – | – | – | –
CCCCCCCCCCCCOC(=O)Oc1ccc(COP(=O)(OCc2ccc(OC(=O)CCC)cc2)OP(=O)(O)OP(=O)(O)OC[C@@H]2C=C[C@H](n3cc(C)c(=O)[nH]c3=O)O2)cc1.N.N (some centres not stated) | – | – | – | 75 | – | – | – | –
CCCCCCCCCCCCCCCCOC(=O)Oc1ccc(COP(=O)(OCCC#N)OP(=O)(O)OP(=O)(O)OC[C@@H]2C=C[C@H](n3cc(C)c(=O)[nH]c3=O)O2)cc1.N.N (some centres not stated) | 3260 | 300 | 530 | 56 | – | – | 100 | 53000
CCCCCCCCCCCCCCCCOC(=O)Oc1ccc(COP(=O)(OCc2ccc(OC(=O)CCCCCCCCC)cc2)OP(=O)(O)OP(=O)(O)OC[C@@H]2C=C[C@H](n3cc(C)c(=O)[nH]c3=O)O2)cc1.N.N (some centres not stated) | 240 | 78 | 160 | 85 | – | – | 100 | 16000
CCCCCCCCCCCCOC(=O)Oc1ccc(COP(=O)(OCc2ccc(OC(=O)C(C)C)cc2)OP(=O)(O)OP(=O)(O)OC[C@@H]2C=C[C@H](n3cc(C)c(=O)[nH]c3=O)O2)cc1.N.N (some centres not stated) | – | – | – | 70 | – | – | – | –
CCCCCCCCCCCCCCCCOC(=O)Oc1ccc(COP(=O)(OCc2ccc(OC(=O)CC(C)C)cc2)OP(=O)(O)OP(=O)(O)OC[C@@H]2C=C[C@H](n3cc(C)c(=O)[nH]c3=O)O2)cc1.N.N (some centres not stated) | – | – | – | 77 | – | – | – | –
CCCCCCCCCOC(=O)Oc1ccc(COP(=O)(OCc2ccc(OC(=O)CC)cc2)OP(=O)(O)OP(=O)(O)OC[C@@H]2C=C[C@H](n3cc(C)c(=O)[nH]c3=O)O2)cc1.N.N (some centres not stated) | 1760 | 40 | 73 | 25 | – | – | 1150 | 84000
CCCCCCCCCCCCOC(=O)Oc1ccc(COP(=O)(O)OP(=O)(O)OP(=O)(O)OC[C@@H]2C=C[C@H](n3cc(C)c(=O)[nH]c3=O)O2)cc1.N.N.N | 1980 | 250 | 330 | 625 | – | – | > 303 | > 100000
CCCCCCCCCCCCCCOC(=O)Oc1ccc(COP(=O)(OCc2ccc(OC(=O)CCCC)cc2)OP(=O)(O)OP(=O)(O)OC[C@@H]2C=C[C@H](n3cc(C)c(=O)[nH]c3=O)O2)cc1.N.N (some centres not stated) | – | – | – | 69 | – | – | – | –
CCCCCCCCCCOC(=O)Oc1ccc(COP(=O)(OCc2ccc(OC(=O)CC)cc2)OP(=O)(O)OP(=O)(O)OC[C@@H]2C=C[C@H](n3cc(C)c(=O)[nH]c3=O)O2)cc1.N.N (some centres not stated) | – | – | – | 34 | – | – | – | –
CCCCCCCCCCCCOC(=O)Oc1ccc(COP(=O)(OCCC#N)OP(=O)(O)OP(=O)(O)OC[C@@H]2C=C[C@H](n3cc(C)c(=O)[nH]c3=O)O2)cc1.N.N (some centres not stated) | 2480 | 230 | 470 | 30 | – | – | > 212 | > 100000
CCCCCCCCCCCCCCCCCCOC(=O)Oc1ccc(COP(=O)(OCc2ccc(OC(=O)OCCCC)cc2)OP(=O)(O)OP(=O)(O)OC[C@@H]2C=C[C@H](n3cc(C)c(=O)[nH]c3=O)O2)cc1.N.N (some centres not stated) | – | – | – | 111 | – | – | – | –
CCCCCCCCCCCCOC(=O)Oc1ccc(COP(=O)(OCc2ccc(OC(=O)OCCCC)cc2)OP(=O)(O)OP(=O)(O)OC[C@@H]2C=C[C@H](n3cc(C)c(=O)[nH]c3=O)O2)cc1.N.N (some centres not stated) | 1120 | 170 | 730 | 107 | 0.28 | Metabolite_Detected | 74 | 54000
CCCCCCCCCCCCCCOC(=O)Oc1ccc(COP(=O)(OCc2ccc(OC(=O)CC)cc2)OP(=O)(O)OP(=O)(O)OC[C@@H]2C=C[C@H](n3cc(C)c(=O)[nH]c3=O)O2)cc1.N.N (some centres not stated) | – | – | – | 74 | – | – | – | –

More lines, main results first:

EC50 [1] [nM] | EC50 [2] [nM] | EC50 [3] [nM] | half-life [5] [h] | half-life [7] [h] | Drug metabolism [8] | SMILES | selectivity ratio [4] | CC50 [6] [nM]
– | – | – | 544 | – | – | CCCCCCOC(=O)Oc1ccc(COP(=O)(O)OP(=O)(O)OP(=O)(O)OC[C@@H]2C=C[C@H](n3cc(C)c(=O)[nH]c3=O)O2)cc1.N.N.N | – | –
640 | 130 | 61 | 66 | 0.44 | Metabolite_Detected | CCCCCCCCCCCCOC(=O)Oc1ccc(COP(=O)(OCc2ccc(OC(=O)CC)cc2)OP(=O)(O)OP(=O)(O)OC[C@@H]2C=C[C@H](n3cc(C)c(=O)[nH]c3=O)O2)cc1.N.N (some centres not stated) | 541 | 33000
– | – | – | 460 | – | – | CCCCCCCCCCCC(=O)Oc1ccc(COP(=O)(O)OP(=O)(O)OP(=O)(O)OC[C@@H]2C=C[C@H](n3cc(C)c(=O)[nH]c3=O)O2)cc1.N.N.N | – | –
31000 | – | – | – | – | – | Cc1cn([C@H]2C=C[C@@H](CO)O2)c(=O)[nH]c1=O [STAVUDINE] | > 116 | > 50000
– | – | – | 52 | – | – | CCCCCCCCCCCOC(=O)Oc1ccc(COP(=O)(OCc2ccc(OC(=O)CC)cc2)OP(=O)(O)OP(=O)(O)OC[C@@H]2C=C[C@H](n3cc(C)c(=O)[nH]c3=O)O2)cc1.N.N (some centres not stated) | – | –
– | – | – | 74 | – | – | CCCCCCCCCCCCCCCOC(=O)Oc1ccc(COP(=O)(OCc2ccc(OC(=O)CCCC)cc2)OP(=O)(O)OP(=O)(O)OC[C@@H]2C=C[C@H](n3cc(C)c(=O)[nH]c3=O)O2)cc1.N.N (some centres not stated) | – | –
1460 | 290 | 500 | > 1600 | – | – | CCCCCCCCCCCCCCCCOC(=O)Oc1ccc(COP(=O)(O)OP(=O)(O)OP(=O)(O)OC[C@@H]2C=C[C@H](n3cc(C)c(=O)[nH]c3=O)O2)cc1.N.N.N | 122 | 61000
– | – | – | 81 | – | – | CCCCCCCCCCCCCCCCOC(=O)Oc1ccc(COP(=O)(OCc2ccc(OC(C)=O)cc2)OP(=O)(O)OP(=O)(O)OC[C@@H]2C=C[C@H](n3cc(C)c(=O)[nH]c3=O)O2)cc1.N.N (some centres not stated) | – | –
230 | 90 | 340 | 101 | – | – | CCCCCCCCCOC(=O)Oc1ccc(COP(=O)(OCc2ccc(OC(=O)OCCCCCCCCC)cc2)OP(=O)(O)OP(=O)(O)OC[C@@H]2C=C[C@H](n3cc(C)c(=O)[nH]c3=O)O2)cc1.N.N | 100 | 34000
